From ChEMBL document CHEMBL4715714, “Design, synthesis and biological evaluation of thiosemicarbazones, hydrazinobenzothiazoles and arylhydrazones as anticancer agents with a potential to overcome multidrug resistance” (Eur J Med Chem, 2016)
Active and inactive are the calls of the source. The rule behind the calls is not given here.

Assays:
[1] = Cytotoxicity against human A2780adr cells assessed as inhibition of cell proliferation incubated for 72 hrs by MTT assay; format: functional, cell-based; conditions: A2780 ADR
How it was run: (§1)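 Cells were seeded (10000/well for A2780, 5000/well for MES-SA/Dx5 and KB-3-1/V1) and left to attach 12 h, then exposed to compound for 72 h. Medium was removed, and MTT (0.83 mg/mL) was added for 1 h at 37 °C. Cells were lysed in DMSO and absorbance read at 540 nm. Signal was corrected for unstained lysate background, normalized to untreated cells, and IC50 taken from a sigmoidal dose-response fit.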

KB-V1 = assay: Cytotoxicity against human KB-V1 cells assessed as inhibition of cell proliferation incubated for 72 hrs by MTT assay; format: functional, cell-based; conditions: KB-V1, 72 h; how it was run: as §1
MES-SA [2] = assay: Cytotoxicity against human MES-SA cells transfected with mCherry fluorescent protein assessed as inhibition of cell proliferation incubated for 72 hrs by fluorescent assay; format: functional, cell-based
How it was run: (§2)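 MES-SA and MES-SA/Dx5 cells were made to stably express mCherry by lentiviral transduction. Cells were seeded at 5000 (96-well) or 2500 (384-well) per well, allowed to attach 24 h, then treated with compound dilutions for 72 h. Viability was read as fluorescence, excitation 585 nm, emission 610 nm.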

MES-SA [3] = assay: Cytotoxicity against human MES-SA cells assessed as inhibition of cell proliferation incubated for 72 hrs by MTT assay; format: functional, cell-based; how it was run: as §1
A2780 = assay: Cytotoxicity against human A2780 cells assessed as inhibition of cell proliferation incubated for 72 hrs by MTT assay; format: functional, cell-based; conditions: A2780, 72 h; how it was run: as §1
MES-SA/Dx5 [4] = assay: Cytotoxicity against human MES-SA/DX5 cells transfected with mCherry fluorescent protein assessed as inhibition of cell proliferation incubated for 72 hrs by fluorescent assay; format: functional, cell-based; how it was run: as §2
KB 3-1 = assay: Cytotoxicity against human KB-3-1 cells assessed as inhibition of cell proliferation incubated for 72 hrs by MTT assay; format: functional, cell-based; conditions: KB 3-1, 72 h; how it was run: as §1
MES-SA/Dx5 [5] = assay: Cytotoxicity against human MES-SA/DX5 cells assessed as inhibition of cell proliferation incubated for 72 hrs by MTT assay; format: functional, cell-based; conditions: MES-SA/Dx5, 72 h; how it was run: as §1
[6] = Selectivity ratio of IC50 for human MES-SA cells to IC50 for human MES-SA/DX5 cells incubated for 72 hrs by MTT assay; format: functional
How it was run: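 The selectivity ratio is the IC50 in P-gp-negative parental cells divided by the IC50 in the P-gp-positive resistant partner.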

[7] = Selectivity ratio of IC50 for human MES-SA cells transfected with mCherry to IC50 for human MES-SA/DX5 cells transfected with mCherry incubated for 72 hrs by fluorescent assay; format: functional
MES-SA/Dx5 [8] = assay: Cytotoxicity against human MES-SA/DX5 cells transfected with mCherry fluorescent protein incubated for 72 hrs in presence of efflux pump inhibitor, Tariquidar by fluorescence assay; format: functional, cell-based
How it was run: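 The mCherry-expressing cells (lentiviral) were seeded at 5000 or 2500 per well, attached for 24 h, and exposed 72 h to compounds with Tariquidar coadministered. Live-cell signal was fluorescence at 585 nm excitation and 610 nm emission.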

[9] = Homo sapiens, MES-SA, 72 h, read-out: IC50
[10] = Homo sapiens, MES-SA/Dx5, 72 h, read-out: IC50
[11] = Homo sapiens, MES-SA, 72 h, read-out: pIC50 (converted)
[12] = Homo sapiens, MES-SA/Dx5, 72 h, read-out: pIC50 (converted)

Row | Compound | IC50 ([1]; read-out: IC50) | IC50 ([1]; read-out: pIC50 (converted)) | IC50 (KB-V1; read-out: IC50) | IC50 (KB-V1; read-out: pIC50 (converted)) | IC50 (MES-SA [2]; [9]) | IC50 (MES-SA [3]; read-out: IC50) | IC50 (MES-SA [3]; read-out: pIC50 (converted)) | IC50 (A2780; read-out: IC50) | IC50 (A2780; read-out: pIC50 (converted)) | IC50 (MES-SA/Dx5 [4]; [10]) | IC50 (KB 3-1; read-out: IC50) | IC50 (KB 3-1; read-out: pIC50 (converted)) | IC50 (MES-SA/Dx5 [5]; read-out: IC50) | IC50 (MES-SA/Dx5 [5]; read-out: pIC50 (converted)) | IC50 (MES-SA [2]; [11]) | IC50 (MES-SA/Dx5 [4]; [12]) | also measured
1 | COc1ccc(NC(=S)N/N=C(\C)c2ccccc2N)cc1 | 4.87 µM | 4.9 µM | 22.3 µM | 22.4 µM | 18.5 µM | 10.7 µM | 10.5 µM | 4.35 µM | 4.27 µM | 17.7 µM | 20.6 µM | 20.4 µM | 8.02 µM | 7.94 µM | – | – | –
2 | O=[N+]([O-])c1ccc(O)c(/C=N/NC(=S)Nc2cccc(C(F)(F)F)c2)c1 | – | – | – | – | 16.4 µM | – | – | – | – | 11.9 µM | – | – | – | – | – | – | –
3 | COc1ccc(NC(=S)N/N=C/c2ccccc2O)cc1 | 6.95 µM | 6.92 µM | 4.87 µM | 5.01 µM | 2.67 µM | 3.91 µM | 3.8 µM | 5.47 µM | 5.37 µM | 1.85 µM | 5.02 µM | 5.01 µM | 3.5 µM | 3.47 µM | – | – | –
4 | CCc1ccc(/C=N/Nc2nc3ccccc3s2)nc1 | 0.62 µM | 0.589 µM | 1.14 µM | 1.15 µM | 4.26 µM | 3.24 µM | 3.16 µM | 0.81 µM | 0.813 µM | 3.83 µM | 0.61 µM | 0.933 µM | 1.85 µM | 1.86 µM | 4.27 µM | 3.55 µM | Ratio IC50 [6]: 1.68
5 | C/C(=N\Nc1ccccn1)c1cc(C)c2ccccc2n1 | – | – | – | – | 0.3 µM | – | – | – | – | 0.29 µM | – | – | – | – | 0.288 µM | 0.295 µM | –
6 | CCc1ccc(/C=N/NC(=S)Nc2ccc([N+](=O)[O-])cc2)nc1 | – | – | 8.93 µM | 8.91 µM | 10.5 µM | 10.9 µM | 10.7 µM | – | – | 11.1 µM | 8.03 µM | 7.94 µM | 8.02 µM | 8.13 µM | – | – | –
7 | COc1ccccc1/C=N/Nc1nc2ccccc2s1 | – | – | – | – | – | – | – | – | – | – | – | – | – | – | – | – | pIC50 (MES-SA [2]): inactive; IC50 (MES-SA [2]; mes-sa): Not Active; pIC50 (MES-SA/Dx5 [4]): inactive; IC50 (MES-SA/Dx5 [4]; mes-sa/dx5): Not Active
8 | Cc1ccc(O)c(/C=N/Nc2nc3ccccc3s2)c1 | – | – | – | – | 89.1 µM | – | – | – | – | 15.6 µM | – | – | – | – | 85.1 µM | 13.8 µM | Ratio IC50 [7]: 5.65; Activity (MES-SA/Dx5 [8]): Active
9 | O=[N+]([O-])c1ccc(O)c(/C=N/NC(=S)Nc2ccccc2C(F)(F)F)c1 | – | – | – | – | 21.1 µM | – | – | – | – | 13.9 µM | – | – | – | – | – | – | –
